bovine MsrA act – bovine MsrA enzyme activators, primary screen, biochemical, absorbance, HTS; purified bovine MsrA, absorbance read-out; activation, % at 10.6 µM; 360,000 compounds, 0.3% hits; in the data active = activation above about 7.5%;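 also: 0% = vehicle and 100% = reference activator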
AI-2 QS mod – Vibrio harveyi AI-2 quorum sensing modulators, primary screen, JMH597 strain, luminescence/OD600 ratio; activity change, % at 7.5 µM; AID 2094, 2009; 300,000 compounds, 0.4% hits; Vibrio harveyi JMH597 AI-2 luminescence/OD600 ratio, 9 h; hits give low values; strain lacks LuxN and CqsS sensors; 0 = neutral-control median; in the data active = activity change below about -75%, passing the limit was not always enough;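 also: luminescence divided by OD600 gain over 9 h not by final OD600 alone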
m5-HT2A agonist – mouse Htr2a agonists via beta-arrestin recruitment, primary screen, cell-based, luminescence. activation, % at 7.6 µM. 5-hydroxytryptamine receptor 2A (Mus musculus), P35363. CHO-K1 mHTR2A beta-arrestin complementation; percent of 30 µM serotonin response. 360,000 compounds, 0.66% hits;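 active = activation above a run cutoff, the mean activation of all tested compounds plus 3 SD, cut at about 14% in these data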;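 also: 0% = plate median of compound wells and 100% = 30 µM serotonin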
Tb MetRS inh – T. brucei MetRS inhibitors, primary screen, biochemical, luminescence. methionyl-tRNA synthetase (Trypanosoma brucei brucei). purified T. brucei MetRS, ATP depletion, Kinase-Glo luminescence. inhibition, % at 11.9 µM. 360,000 compounds, 0.4% hits;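 active = inhibition above a per-plate cutoff of the control wells' mean inhibition plus 3 SD, cut at about 5.5% in these data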;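 also: 0% = DMSO wells median and 100% = median of wells with control inhibitor compound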
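Material – parasite MetRS enzyme · Medium – HEPES-MgCl2-KCl buffer plus DTT, spermine, BSA, pyrophosphatase · Reagent – ATP, methionine and E. coli bulk tRNA substrates · Times – 15 min enzyme-compound preincubation, 2 h reaction, 10 min detection, 25 °C · Measured by – luminescence of leftover ATP · Evaluation – percent inhibition relative to median high and low control wells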
AHR activator – AHR activators, primary screen, cell-based, luminescence, luciferase reporter, human | Aryl hydrocarbon receptor (Homo sapiens), P35869 | AHR-responsive luciferase reporter cells | activation, % at 5 µM | 320,000 compounds, 2.5% hits | AID 2796, 2010; in the data active = activation above about 47%;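 also: 0% = vehicle wells and 100% = reference agonist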
MsrA inhibitor – bovine MsrA enzyme inhibitors, primary screen, biochemical, absorbance, HTS | purified bovine MsrA, absorbance read-out | inhibition, % at 15.5 µM | 360,000 compounds, 0.75% hits; in the data active = inhibition above about 4.5%;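 also: 0% = vehicle wells with enzyme and 100% = reference inhibitor wells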
AHR act cf – AHR activators, confirmation, cell-based, luminescence, luciferase reporter, human. shares compounds with AHR activator. human cells, AHR-responsive luciferase reporter. activation, % at 9 µM. 2,300 compounds, 87% hits. AID 2845, 2010; in the data active = activation above about 49%;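 also: HepG2 hepatoma cells carrying a DRE-driven firefly luciferase reporter; 0% = vehicle wells and 100% = reference agonist wells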
PXR counter – human PXR activators, counter-screen for AHR activator project, cell-based, luciferase luminescence; cell-based PXR reporter; AID 434939, 2010; activation, % at 11.6 µM; 2,300 compounds, 88% hits; shares compounds with AHR activator; in the data active = activation above about 11%;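 also: human hepatoma DPX-2 cells expressing full-length human PXR; 0% = DMSO and 100% = reference agonist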
Target sequence (O75469 whole entry, looked up): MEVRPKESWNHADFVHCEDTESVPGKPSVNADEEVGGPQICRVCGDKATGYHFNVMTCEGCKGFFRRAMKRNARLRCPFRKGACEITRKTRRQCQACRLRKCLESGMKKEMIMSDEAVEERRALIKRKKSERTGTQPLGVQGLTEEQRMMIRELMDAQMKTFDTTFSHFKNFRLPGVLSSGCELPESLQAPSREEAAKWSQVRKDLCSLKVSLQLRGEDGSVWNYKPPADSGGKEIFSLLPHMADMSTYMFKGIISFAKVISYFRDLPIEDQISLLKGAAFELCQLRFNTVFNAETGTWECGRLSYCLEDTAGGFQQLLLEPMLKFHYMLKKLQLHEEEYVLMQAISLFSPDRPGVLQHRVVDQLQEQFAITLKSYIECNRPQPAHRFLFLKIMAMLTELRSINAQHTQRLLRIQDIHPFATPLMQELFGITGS
Active calls of the source: *; / = not tested or not shown. Hits are enriched below; roughly 4.4% of the tested compounds scored in any of these assays.

SMILES	bovine MsrA act	AI-2 QS mod	m5-HT2A agonist	Tb MetRS inh	AHR activator	MsrA inhibitor	AHR act cf	PXR counter
c1ccc(-c2n[nH]c(-c3ccccn3)n2)nc1	-7	18	2	-2	12	-2	/	/
CCOC(=O)c1sc(NC(=O)CCN2C(=O)C3CCCCC3C2=O)cc1C (stereo not drawn)	-5	/	12	0	3	-1	/	/
CCCS(=O)(=O)Nc1c(OC)ccc2c1c(C(=O)OCC)c(C)n2C	-1	17	-3	0	85*	0	74*	119*
CC(NC(=O)c1c(F)cccc1Cl)c1ccc(-n2ccnc2)cc1 (stereo not drawn)	-1	19	-3	0	127*	0	64*	19*
Nc1c(C(=O)Nc2ccc(Cl)cc2)oc2ccccc12	-6	33	-5	-1	107*	3	132*	60*
N#C/C(=N\Nc1ccc([N+](=O)[O-])cc1)C(=N)N1CCOCC1	-4	15	7	0	8	1	/	/
COc1ccc(C/C(N)=N/n2cnnc2)cc1	-2	10	-2	0	-3	0	/	/
CCOc1ccc(S(=O)(=O)N2CCCC(C(=O)Nc3ccccc3)C2)cc1 (stereo not drawn)	-2	0	-6	0	0	0	/	/
Cc1ccccc1NC(=O)c1cc2ccccc2o1	-11	6	-5	-1	103*	1	122*	14*
COc1c2occc2c(OC)c2c(=O)cc(C(F)(F)F)oc12	-6	10	3	-1	84*	1	86*	22*
Cc1ccc(NC(=O)C(C)N2CCN(C)CC2)cc1S(=O)(=O)N1CCOCC1 (stereo not drawn)	0	/	1	0	2	1	/	/
COc1ccc([N+](=O)[O-])cc1NC(=O)COC(C)=O	-4	40	6	1	0	2	/	/
COCc1[nH]nc2c1C(c1ccc(Br)cc1)N(Cc1ccccc1)C2=O (stereo not drawn)	/	/	/	/	/	0	/	/
COc1ccc(/C=C/C(=O)NC(=S)NNC(=O)c2cccs2)cc1	2	33	-2	0	94*	4	36	5
O=C(c1cc2cc(Cl)ccc2[nH]1)N1CCN(c2ccccc2F)CC1	0	15	-1	0	8	1	/	/
CNC(=O)c1ccsc1NC(=O)c1sc2ccccc2c1Cl	-3	5	2	0	120*	2	116*	19*
COc1ccccc1NC(=O)CN(Cc1ccco1)C(=O)c1ccc(Cl)nc1	-7	-8	12	-1	85*	0	109*	62*
NC(N)=N/N=C(\N=Nc1ccccc1)c1ccc(Cl)cc1	-1	/	-6	0	/	0	/	/
O=C(Nc1ccc2c(c1)OCO2)c1ccc(Br)c(S(=O)(=O)N2CCCC2)c1	-2	31	-5	0	87*	0	47	154*
Brc1ccc(-c2csc(-c3ccncc3)n2)cc1	-4	27	-1	0	101*	0	102*	11*
CN(C)S(=O)(=O)c1cccc(C(=O)N=C2N=C3C=CC(Cl)=CN3Cc3ccccc32)c1	-3	18	1	0	97*	-1	50*	32*
COc1ccccc1-c1nc(-c2ccc(Br)o2)no1	-1	4	-7	0	91*	0	131*	58*
COc1cccc(-c2nc(-c3ccc(Br)o3)no2)c1	-2	13	-4	0	86*	1	136*	28*
COc1ccc(NC(=O)c2ccc(C)cc2Cl)c([N+](=O)[O-])c1	-3	5	-1	-1	-5	1	/	/
CCOCCCNC(=O)CSc1nnc(-c2ccc(S(=O)(=O)N3CCCC3)cc2)n1C	-4	20	4	0	0	0	/	/
SMILES	bovine MsrA act	AI-2 QS mod	m5-HT2A agonist	Tb MetRS inh	AHR activator	MsrA inhibitor	AHR act cf	PXR counter
N/C(=N\OC(=O)c1ccc(Cl)cc1[N+](=O)[O-])c1cccnc1	-3	-22	-2	1	90*	-1	91*	15*
O=C(C(=O)N1CCN(c2ccc(F)cc2)CC1)c1c[nH]c2ccccc12	-2	-1	-6	0	-5	1	/	/
COC(=O)c1cc(C(=O)Nc2nnc(C3CC3)s2)cc([N+](=O)[O-])c1	7	-5	-3	0	81*	1	83*	/
CCOc1ccc2nc(/N=C/c3c(C)[nH]n(-c4ccc(C)cc4)c3=O)sc2c1	-5	13	0	-3	89*	0	67*	22*
COc1ccc(-c2csc(Nc3ccccc3)n2)cc1	-3	4	-5	0	6	1	/	/
COc1cc(NC(=O)c2ccnn2C)c(OC)cc1Cl	7	23	0	0	129*	1	135*	23*
Clc1ccc(-n2nnc(-c3cccnc3)n2)cc1Cl	0	9	0	0	112*	-1	135*	38*
COc1ccccc1OCc1nc2ccccc2[nH]1	-11	48	-1	4	11	0	/	/
Cc1cccc(C)c1NC(=O)CN(C)C(=O)c1ccccc1Sc1ccccc1C#N	-4	/	2	0	-1	0	/	/
COC(=O)c1ccc(/C=N/Nc2nc(-c3ccc(C)cc3)cs2)cc1	-1	6	-1	0	28	/	/	/
NC(=O)c1ccsc1NC(=O)COC(=O)/C=C/c1ccccc1	-3	2	-9	0	4	1	/	/
O=C(N/N=C/c1ccc(-c2ccc([N+](=O)[O-])cc2)o1)[C@H]1C[C@@H]1c1ccccc1	-2	-2	-4	0	2	0	/	/
COc1ccccc1NC(=O)C1CCCN(c2cnccn2)C1 (stereo not drawn)	-3	19	3	1	96*	0	80*	24*
COc1ccc(NCC(=O)Nc2ccc(C#N)cc2)cc1Cl	0	0	-2	0	-4	-1	/	/
O=C(Nc1ccc(Cl)cc1)[C@@H]1[C@@H]2C(=O)N(c3ccc(Cl)cc3)C(=O)[C@@H]2[C@H]2C=CC=NN21	-1	20	4	3	98*	2	63*	13*

Source: PubChem (several laboratories)
